In ChEMBL document CHEMBL1142569, “Two new hepatoprotective stilbene glycosides from Acer mono leaves” (J Nat Prod, 2005):
The source made the active and inactive calls. No cut-off for these calls is given here.

The compounds below were run on Hepatocyte (assay: Hepatoprotective activity against H2O2-induced hepatotoxicity in Wistar rat hepatocytes assessed as reduction in glutamic pyruvate transaminase release after 1 hr relative to control).
Assay type: functional, cell-based
In short: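 Hepatocytes from male Wistar rats were isolated by collagenase perfusion and cultured for one day after plating. Cells were pretreated with or without compound for 1 h, then exposed to 12 mM H2O2 for 1.5 h. GPT released into the medium was measured by the Reitman-Frankel method. Relative protection (%) = 100 × (H2O2-treated − sample)/(H2O2-treated − unchallenged control). Mean ± SD, n = 3.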

Row | SMILES | Activity
1 | COc1cc(/C=C/c2ccc(O)cc2)cc(O[C@@H]2O[C@H](CO[C@@H]3OC[C@](O)(CO)[C@H]3O)[C@@H](O)[C@H](O)[C@H]2O)c1 | Active
2 | COc1cc(/C=C/c2ccc(O)cc2)cc(O[C@@H]2O[C@H](CO)[C@@H](O)[C@H](O)[C@H]2O)c1 | Active
3 | C[C@@H]1O[C@@H](Oc2c(-c3ccc(O)c(O)c3)oc3cc(O)cc(O)c3c2=O)[C@H](O)[C@H](O)[C@H]1O | inactive
4 | O=C1C[C@@H](c2ccc(O)cc2)Oc2cc(O)cc(O)c21 | inactive
5 | O=C1C[C@@H](c2ccc(O)cc2)Oc2cc(O[C@@H]3O[C@H](CO)[C@@H](O)[C@H](O)[C@H]3O)cc(O)c21 | inactive
6 | O=c1ccoc2cc(O[C@@H]3O[C@H](CO)[C@@H](O)[C@H](O)[C@H]3O)cc(O)c12 | inactive
7 | O=C1C[C@@H](c2ccc(O)c(O)c2)Oc2cc(O)cc(O)c21 | inactive
8 | O=C1C[C@@H](c2ccc(O)c(O)c2)Oc2cc(O[C@@H]3O[C@H](CO)[C@@H](O)[C@H](O)[C@H]3O)cc(O)c21 | inactive
9 | O=c1c(O)c(-c2ccc(O)c(O)c2)oc2cc(O)cc(O)c12 | Active

What follows are compounds tested on Hepatocyte (assay: Hepatoprotective activity against H2O2-induced hepatotoxicity in Wistar rat hepatocytes assessed as reduction in glutamic pyruvate transaminase release at 100 uM after 1 hr relative to control).
Assay type: functional, cell-based

Row | SMILES | Activity
10 | COc1cc(C2Oc3cc([C@H]4Oc5cc(O)cc(O)c5C(=O)[C@@H]4O)ccc3OC2CO)ccc1O (stereo not given in full) | Active
